Source: PubChem (SRMLSC)
bCat KO growth: beta-catenin-lacking colon tumor cell growth suppression. HCT116 beta-catenin knockout viability, CellTiter-Glo, 60 h; hits give low values. viability, % at 10 µM. 1.5% of 140,000 active. AID 818;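 active = viability at or under a set limit, the compound median less 4 SD, cut at about 6% in these data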;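 note: 0% = Hyamine 1622 control at 20 µM and 100% = untreated cell control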
HCT116 PTEN-null: PTEN-deleted cell growth suppression. HCT116 PTEN-null viability, CellTiter-Glo, 60 h; hits give low values. viability, % at 10 µM. 1.2% of 140,000 active. AID 827;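 active = viability at or below a set limit, 4 SD under the median of all tested compounds, cut at about 3.7% in these data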;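 note: PTEN knockout HCT116 line with beta catenin targeted HCT116 as companion control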
Fibroblast inh: blocks proliferation of human lung fibroblasts; LL 47 human lung fibroblast viability, ATP luminescence; hits give low values; viability, % at 10 µM; 1.1% of 85,000 active;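 active = viability at or below 50% in the single dose screen; inactive = viability above 50%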;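 note: compound exposure lasted 72 h before the ATP readout; 100% = median luminescence of untreated cell-only wells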
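Test system: LL 47 human lung fibroblasts / Quantity: 1,150 cells in each well / Medium: IMEM growth medium with 15% fetal bovine serum / Incubation: 72 h compound exposure at 37 °C after overnight plating / Detection: CellTiter-Glo luminescence measuring cellular ATP / Read-out: % viability versus median cells-only luminescence / Benchmarks: cell-only wells, no compound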
H69AR inhibit: growth inhibitors of human H69AR lung tumor cells. H69AR lung tumor viability, ATP luminescence, 72 h; hits give low values. viability, % at 10 µM. 6% of 85,000 active;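 active = viability at or below 40%; inactive = viability above 40%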;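 note: multidrug resistant small cell line overexpressing MRP-1 efflux transporter; 100% = mean luminescence of untreated control wells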
HUVEC prolif 384: inhibitors of human endothelial cell proliferation. AID 648. HUVEC proliferation, CellTiter-Glo luminescence, 72 h; hits give low values. viability, % at 10 µM (by protocol). 1.1% of 86,000 active;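 active = viability at or below 30%; inactive = viability above 30%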;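 note: 100% = median luminescence of DMSO-only cell control wells on each plate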
Starred values were filed as active, the others as inactive. Shown is part of a subset that was picked to be rich in hits.

Screening Cc1ccc(C)c(N2CCN(CCCNC(=O)Cn3cc4c(n3)CCC(C)C4)CC2)c1 (stereo unspecified) returned bCat KO growth 10, HCT116 PTEN-null 9, Fibroblast inh 73, H69AR inhibit 46 and HUVEC prolif 384 15*.
`CCOC(=O)c1c(CN2CCN(C)CC2)oc2ccc(OC)cc12` gave bCat KO growth 98, HCT116 PTEN-null 97, Fibroblast inh 105, H69AR inhibit 88 and HUVEC prolif 384 92.
For N=c1c2c(-c3ccccc3)c(-c3ccccc3)n(Cc3ccco3)c2ncn1Cc1ccccc1 the results were bCat KO growth 1.1*, HCT116 PTEN-null 1.9*, Fibroblast inh 32*, H69AR inhibit 9.9* and HUVEC prolif 384 2.1*.
Cc1ccc(C)c(S(=O)(=O)C(C#N)c2nc3ccccc3nc2N2CC(C)OC(C)C2)c1 (stereo unspecified) was read as bCat KO growth 74, HCT116 PTEN-null 78, Fibroblast inh 86, H69AR inhibit 39* and HUVEC prolif 384 70.
CC(NC(=O)/C(C#N)=C1\N=C(NC(=O)c2cccs2)c2ccccc21)c1ccccc1 (stereo unspecified) was read as bCat KO growth 93 and HCT116 PTEN-null 92.
`COc1ccc(C2=CC(c3ccc(C)cc3)n3nnnc3N2)cc1` (stereo unspecified) gave bCat KO growth 83, HCT116 PTEN-null 90, Fibroblast inh 101, H69AR inhibit 102 and HUVEC prolif 384 101.
For CCCNC1=C(N(C(C)=O)c2cccc(F)c2)C(=O)c2ccccc2C1=O the results were bCat KO growth 1.0* and HCT116 PTEN-null 0.8*.
Screening CCOC(=O)CSC1=C(C#N)C(=O)NC(c2ccc(OC)cc2)S1 (stereo unspecified) returned bCat KO growth 99, HCT116 PTEN-null 96, Fibroblast inh 111, H69AR inhibit 2.2* and HUVEC prolif 384 79.
C=CCn1c(SCC(=O)c2[nH]c(C)c(C(C)=O)c2C)nnc1-c1ccncc1 was read as bCat KO growth 80, HCT116 PTEN-null 78, Fibroblast inh 108, H69AR inhibit 87 and HUVEC prolif 384 111.
For COc1cc(/C=N/N=C(/N)c2nonc2N)cc(Br)c1OCc1cccc(C)c1 the results were bCat KO growth 74, HCT116 PTEN-null 75, Fibroblast inh 81, H69AR inhibit 74 and HUVEC prolif 384 30*.
For Cc1nc2nc(SCC(=O)NCc3ccco3)nn2c(C)c1Cc1c(F)cccc1Cl the results were bCat KO growth 51, HCT116 PTEN-null 53, Fibroblast inh 98, H69AR inhibit 35* and HUVEC prolif 384 68.
For CC(C)OC(=O)/C(=C/c1cccnc1)NC(=O)c1ccccc1 the results were bCat KO growth 93 and HCT116 PTEN-null 85.
`CS(=O)(=O)N1CCN(c2ccc([N+](=O)[O-])c(NCc3ccc(Cl)cc3)c2)CC1` gave bCat KO growth 2.2* and HCT116 PTEN-null 6.
`O=C(Cn1c(=O)sc2ccccc21)Nc1ccccc1C(=O)O` gave bCat KO growth 97, HCT116 PTEN-null 106, Fibroblast inh 102, H69AR inhibit 86 and HUVEC prolif 384 113.
COc1ccc(CNC(=O)Cn2cc(C(F)(F)F)ccc2=O)cc1 was read as bCat KO growth 87 and HCT116 PTEN-null 92.
For Cn1nc([N+](=O)[O-])nc1Oc1ccc(C(C)(C)C)cc1 the results were bCat KO growth 85 and HCT116 PTEN-null 88.
`COC(=O)C1=C(Nc2ccc(C)cc2)C=C(C)C(C(=O)OC)C1c1ccc(OC)cc1` (stereo unspecified) gave bCat KO growth 29, HCT116 PTEN-null 29, Fibroblast inh 62, H69AR inhibit 24* and HUVEC prolif 384 67.
`Cc1cc(C)c(COc2ccc(/C=N/n3c(C)n[nH]c3=S)cc2)c(C)c1` gave bCat KO growth 66 and HCT116 PTEN-null 85.
For O=C(OCn1ncc(Cl)c(Cl)c1=O)c1ccc(C(F)(F)F)cc1 the results were bCat KO growth 3.4* and HCT116 PTEN-null 4.
For COc1cc(C(=O)Oc2c(CN3CCOCC3)cc(Cl)c3cccnc23)cc(OC)c1OC the results were bCat KO growth 2.4*, HCT116 PTEN-null 1.5*, Fibroblast inh 4.7*, H69AR inhibit 2.1* and HUVEC prolif 384 82.
For CSc1nc2ccccc2cc1/C=C(\C#N)c1ccc(Cl)c(Cl)c1 the results were bCat KO growth 1.9* and HCT116 PTEN-null 2.4*.
For COc1ccc2cc(C(=O)N/N=C/c3sc4ccccc4c3O)ccc2c1 the results were bCat KO growth 3.1* and HCT116 PTEN-null 4.
COC(=O)c1ccc(NC(=O)CN(C2CCCCC2)S(C)(=O)=O)cc1 was read as bCat KO growth 77, HCT116 PTEN-null 63, Fibroblast inh 88, H69AR inhibit 38* and HUVEC prolif 384 90.
`CSc1nc2nccc(-c3ccc(Cl)cc3)n2n1` gave bCat KO growth 95, HCT116 PTEN-null 96, Fibroblast inh 92, H69AR inhibit 89 and HUVEC prolif 384 98.
For CCOc1nc(-c2ccccc2)ccc1-c1noc(-c2ccc(OC)c(OC)c2)n1 the results were Fibroblast inh 99, H69AR inhibit 32* and HUVEC prolif 384 71.
Screening Cc1ccc(C(=O)Nc2sc(C)c(C)c2C(=O)c2ccccc2)cc1 returned bCat KO growth 87 and HCT116 PTEN-null 84.
O=C(O)c1sc2cc(C(F)(F)F)cnc2c1-c1ccccc1 was read as bCat KO growth 101 and HCT116 PTEN-null 107.
CCN(Cc1ccccc1)C(c1cc2ccc(C)cc2[nH]c1=O)c1nnnn1CCOC (stereo unspecified) was read as bCat KO growth 95, HCT116 PTEN-null 95, Fibroblast inh 89, H69AR inhibit 88 and HUVEC prolif 384 90.
For Cc1cccc(Nc2nc(N)c([N+](=O)[O-])c(N3CCCC(C)C3)n2)c1 (stereo unspecified) the results were bCat KO growth 9 and HCT116 PTEN-null 2.8*.
`CC(/C=C/c1ccc2c(c1)OCO2)=N/NC(=O)C1COc2ccccc2O1` (stereo unspecified) gave bCat KO growth 87 and HCT116 PTEN-null 81.
Screening CCOC(=O)CNS(=O)(=O)c1cc(-c2n[nH]c(=O)c3ccccc23)ccc1C returned bCat KO growth 88, HCT116 PTEN-null 97, Fibroblast inh 102, H69AR inhibit 87 and HUVEC prolif 384 99.
CC(=O)N1CCc2c(sc(NC(=O)c3ccc4c(c3)OCCO4)c2C#N)C1 was read as bCat KO growth 24, HCT116 PTEN-null 29, Fibroblast inh 55, H69AR inhibit 24* and HUVEC prolif 384 63.
COc1ccc(OC)c(-n2nnnc2SCC(=O)Nc2ccc3c(c2)OCCO3)c1 was read as bCat KO growth 102, HCT116 PTEN-null 102, Fibroblast inh 82, H69AR inhibit 43 and HUVEC prolif 384 18*.
C=CCOc1c(Br)cc(/C=N/Nc2ccc(C(=O)O)cc2)cc1OCC was read as bCat KO growth 94 and HCT116 PTEN-null 94.
Screening CCOc1cc(/C=N/NC(=O)C(=O)NCCCOC(C)C)cc(Br)c1O returned bCat KO growth 97 and HCT116 PTEN-null 92.
`COc1ccc(N(C(=O)c2ccccc2C)S(=O)(=O)c2cccs2)cc1` gave bCat KO growth 13 and HCT116 PTEN-null 14.
